Experimental data from ChEMBL document CHEMBL1240447, “Synthesis and bioactivity of sphingosine kinase inhibitors and their novel aspirinyl conjugated analogs” (Eur J Med Chem, 2010).
pIC50: −log10 of the molar value. The source made the active and inactive calls. No cut-off for these calls is given here.

Key:
[1] = Cytotoxicity against human H441 cells after 72 hrs by SRB assay; assay type: functional, cell-based; settings: NCI-H441, 72 h
MIA PaCa-2 = experiment: Cytotoxicity against human MIAPaCa2 cells after 72 hrs by SRB assay; assay type: functional, cell-based; settings: MIA PaCa-2, 72 h
[2] = Chemical stability of the compound assessed as compound remaining after 72 hrs by HPLC analysis; assay type: physicochemical
In short: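 Compound in DMSO, 1 mg/mL, added to 5 mL serum-free DMEM (no cells) and shaken at 37 °C; samples taken at 0, 2, 16 and 72 h, filtered and analyzed by C18 HPLC; percentages of parent and conjugate peak areas calculated per time point.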

NCI-H226 = experiment: Cytotoxicity against human NCI-H226 cells after 72 hrs by SRB assay; assay type: functional, cell-based; settings: NCI-H226, 72 h
[3] = Cytotoxicity against human MCF10A cells after 72 hrs by SRB assay; assay type: cell-based; settings: MCF-10A
[4] = target: Sphingosine kinase 1 (Homo sapiens) (UniProt Q9NYA1); experiment: Inhibition of Sphingosine kinase 1 in human HeLa cells at >=5 uM pre-incubated for 24 hrs; assay type: cell-based
Sequence of Sphingosine kinase 1 (Homo sapiens) (Q9NYA1 whole entry): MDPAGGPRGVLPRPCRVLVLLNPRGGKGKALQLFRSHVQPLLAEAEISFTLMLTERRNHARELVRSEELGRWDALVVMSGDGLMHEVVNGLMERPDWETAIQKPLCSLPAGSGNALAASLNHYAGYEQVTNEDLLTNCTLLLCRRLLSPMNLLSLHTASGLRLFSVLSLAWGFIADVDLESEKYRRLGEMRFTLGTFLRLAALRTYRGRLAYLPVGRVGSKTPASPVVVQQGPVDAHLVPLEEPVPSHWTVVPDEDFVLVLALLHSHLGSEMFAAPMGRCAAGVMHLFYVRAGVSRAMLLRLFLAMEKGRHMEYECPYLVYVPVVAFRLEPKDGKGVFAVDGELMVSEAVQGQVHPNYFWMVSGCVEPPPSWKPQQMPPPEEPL
In short: (§1)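 HeLa cells preincubated 24 h with compound or DMSO; cytosol (100,000g supernatant) at 10 µg protein incubated with 50 µM D-erythro-sphingosine, 200 µM ATP plus [γ-32P]ATP in pH 7.4 Tris buffer, 30 min, 37 °C; S1P resolved by TLC and quantified by scintillation counting; triplicate.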

[5] = target: Sphingosine kinase 1 (Homo sapiens) (UniProt Q9NYA1); experiment: Inhibition of Sphingosine kinase 1 in human HeLa cells at 1.25 uM pre-incubated for 24 hrs; assay type: cell-based; in short: as §1
MDA-MB-231 = experiment: Cytotoxicity against human MDA-MB-231 cells after 72 hrs by SRB assay; assay type: functional, cell-based; settings: MDA-MB-231, 72 h
NCI-H460 = experiment: Cytotoxicity against human H460 cells after 72 hrs by SRB assay; assay type: functional, cell-based; settings: NCI-H460, 72 h
[6] = Cytotoxicity against human U87MG cells after 72 hrs by SRB assay; assay type: functional, cell-based, U-87MG ATCC; settings: U-87 MG
MEF = experiment: Cytotoxicity against MEF after 72 hrs by SRB assay; assay type: cell-based; settings: Mus musculus
A549 = experiment: Cytotoxicity against human A549 cells after 72 hrs by SRB assay; assay type: functional, cell-based; settings: A549, 72 h
[7] = Half life in C3H-HEJ mouse serum at 60 mg/kg, ip up to 16 hrs by HPLC analysis; assay type: ADME, organism-based; design: dose 60 mg/kg, route intraperitoneal
HeLa = experiment: Cytotoxicity against human HeLa cells after 72 hrs by SRB assay; assay type: functional, cell-based
Serum [8] = experiment: Metabolic stability of the compound in fetal bovine serum assessed as conversion of SKI-1 after 16 hrs by HPLC analysis; assay type: ADME, cell-free, Bos taurus; settings: cattle
In short: (§2)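 Compound in DMSO, 1 mg/mL, added to 5 mL DMEM with 10% FBS (no cells) and shaken at 37 °C; samples at 0, 2, 16 and 72 h filtered and run on C18 HPLC; conjugate remaining and released parent SKI expressed as percentages of peak areas per time point.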

Serum [9] = experiment: Metabolic stability of the compound in fetal bovine serum assessed as conversion of SKI-2 after 72 hrs by HPLC analysis; assay type: ADME, cell-free, Bos taurus; settings: cattle; in short: as §2
[10] = Metabolic stability of the compound in fetal bovine serum assessed as compound remaining after 72 hrs by HPLC analysis; assay type: ADME, cell-free, Bos taurus; settings: cattle, read-out: Stability; in short: as §2
Serum [11] = experiment: Metabolic stability of the compound in fetal bovine serum assessed as conversion of SKI-2 after 16 hrs by HPLC analysis; assay type: ADME, cell-free, Bos taurus; settings: cattle; in short: as §2
Serum [12] = experiment: Metabolic stability of the compound in fetal bovine serum assessed as conversion of SKI-2 after 2 hrs by HPLC analysis; assay type: ADME, cell-free, Bos taurus; settings: cattle; in short: as §2

Row | Compound | pIC50 [1] | pIC50 (MIA PaCa-2) | Stability [2] | pIC50 (NCI-H226) | pIC50 [3] | Activity [4] | Activity [5] | pIC50 (MDA-MB-231) | pIC50 (NCI-H460) | pIC50 [6] | pIC50 (MEF) | pIC50 (A549) | half-life [7] [min] | pIC50 (HeLa) | Stability (Serum [8]) [%] | Stability (Serum [9]) [%] | remaining at 72 h [10] [%] | Stability (Serum [11]) [%] | Stability (Serum [12]) [%]
1 | CC(=O)Oc1ccccc1C(=O)Oc1ccc2ccccc2c1/C=N/NC(=O)c1cc(-c2ccc3ccccc3c2)n[nH]1 | 6.22 | 5.80 | Stable | 5.77 | 5.59 | Active | Active | 5.89 | 5.92 | 5.82 | 5.26 | 6.05 | 600 | 6.00 | 80 | – | – | – | –
2 | Oc1ccc(Nc2nc(-c3ccc(Cl)cc3)cs2)cc1 | 5.10 | 5.11 | – | 5.07 | 4.84 | – | – | 5.09 | 5.04 | 4.97 | 5.05 | 5.11 | – | 5.04 | – | – | – | – | –
3 | CC(=O)Oc1ccccc1C(=O)Oc1ccc(Nc2nc(-c3ccc(Cl)cc3)cs2)cc1 | 5.24 | 5.06 | Stable | 5.17 | 4.95 | Active | Active | 5.08 | 5.04 | 5.09 | 5.03 | 5.23 | – | 4.95 | – | 75 | 25 | 50 | 15
4 | O=C(N/N=C/c1c(O)ccc2ccccc12)c1cc(-c2ccc3ccccc3c2)n[nH]1 | 5.70 | 5.32 | – | 5.24 | 5.39 | – | – | 5.36 | 5.49 | 6.00 | 5.30 | 5.42 | 420 | 6.00 | – | – | – | – | –
